Results on one compound are retold here after ChEMBL document CHEMBL4033653, “Effect of 1,2,3-triazole salts, non-classical bioisosteres of miltefosine, on Leishmania amazonensis” (Bioorg Med Chem, 2017).

For test [1], the system named is Leishmania amazonensis. Nature of the test: Induction of lipid inclusions in Leishmania amazonensis IFLA/BR/1967/PH8 promastigotes at 10 uM after 24 hrs by Nile Red satining-based spectrofluorometric analysis relative to control. The class given is functional. In outline: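 WT (PH8) promastigotes at 1x10^7 cells/mL in exponential phase, cultured 24 h at 25 °C with or without 2.5–20.0 µM. Parasites incubated with Nile Red, then fluorescence measured spectrofluorometrically. Reported as arbitrary fluorescence units versus untreated parasites, mean of three experiments run in triplicate.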

Test [2] concerns Leishmania amazonensis. Nature of the test: Induction of mitochondrial membrane potential loss in Leishmania amazonensis IFLA/BR/1967/PH8 promastigotes at 10 uM after 24 hrs by JC-1 staining-based spectrofluorometric analysis relative to control. The class given is functional. An outline of the steps:
(§1)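 Exponential WT promastigotes (1x10^7 cells/mL) treated 24 h at 25 °C; washed, JC-1 loaded, read at 485/528 and 540/600 nm; Δψm as 600/528 ratio, untreated = 100%; FCCP 20.0 µM for 30 min as positive control; three experiments in triplicate.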

Test [3] concerns Leishmania amazonensis. Kind of test: Induction of mitochondrial membrane potential loss in Leishmania amazonensis IFLA/BR/1967/PH8 promastigotes at 5 uM after 24 hrs by JC-1 staining-based spectrofluorometric analysis relative to control. The class given is functional. An outline of the steps: as §1
The test system of test [4] is Leishmania amazonensis. Nature of the test: Induction of ROS accumulation in Leishmania amazonensis IFLA/BR/1967/PH8 promastigotes at 10 uM after 72 hrs by H2DCFDA staining-based fluorometric analysis relative to control. The class given is functional. In outline: (§2)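 WT exponential-phase promastigotes treated at 25 °C; adjusted to 2x10^7 cells in PBS, loaded with H2DCFDA 30 min dark at room temperature; fluorescence 485/528 nm versus untreated; three independent experiments.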

The test system of test [5] is Leishmania amazonensis. Nature of the test: Induction of apoptosis in Leishmania amazonensis IFLA/BR/1967/PH8 promastigotes assessed as early apoptotic population at 2.5 uM after 24 hrs by Annexin V-FITC/PI staining based flow cytometric analysis (reference value: 5.29%). The class given is functional.
Test [6] deals with Leishmania amazonensis. Nature of the test: Antileishmanial activity against Leishmania amazonensis IFLA/BR/1967/PH8 amastigotes infected in murine macrophages after 72 hrs by fluorometric analysis. The class given is functional. The note with it: IFLA/BR/1967/PH8, 72 h.
Test [7] relates to Leishmania amazonensis. Nature of the test: Induction of apoptosis in Leishmania amazonensis IFLA/BR/1967/PH8 promastigotes assessed as early apoptotic population at 10 uM after 24 hrs by Annexin V-FITC/PI staining based flow cytometric analysis (reference value: 5.29%). The class given is functional. In outline:
(§3)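 Exponential-phase WT promastigotes (1x10^7 cells/mL) cultured 24 h at 25 °C; stained annexin V-FITC plus PI, flow cytometry with 10,000 events gated on parasites; quadrant percentages; three independent experiments.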

Test [8] concerns Leishmania amazonensis. Kind of test: Induction of ROS accumulation in Leishmania amazonensis IFLA/BR/1967/PH8 promastigotes at 20 uM after 72 hrs by H2DCFDA staining-based fluorometric analysis relative to control. The class given is functional. In outline:
as §2

The subject of test [9] is Leishmania amazonensis. Nature of the test: Antileishmanial activity against Leishmania amazonensis IFLA/BR/1967/PH8 promastigotes transfected with red fluorescent protein after 72 hrs by MTT assay. The note with it: IFLA/BR/1967/PH8, 72 h. The class given is functional. In general terms: Tetrazolium dyes change colour on reduction, which living cells bring about.
The test system of test [10] is Leishmania amazonensis. Kind of test: Induction of apoptosis in Leishmania amazonensis IFLA/BR/1967/PH8 promastigotes assessed as late apoptotic population at 10 uM after 24 hrs by Annexin V-FITC/PI staining based flow cytometric analysis (reference value: 2.62%). The class given is functional. In outline: as §3
Test [11] deals with Leishmania amazonensis. Nature of the test: Induction of mitochondrial membrane potential loss in Leishmania amazonensis IFLA/BR/1967/PH8 promastigotes at 2.5 uM after 24 hrs by JC-1 staining-based spectrofluorometric analysis relative to control. The class given is functional. An outline of the steps:
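Exponential-phase WT (PH8) promastigotes at 1x10^7 cells/mL, treated 24 h at 25 °C with 2.5–20.0 µM, then harvested, washed and loaded with JC-1. Fluorescence read at 485/528 and 540/600 nm; ΔΨm taken as the 600/528 ratio. Untreated control set to 100%. Positive control was FCCP 20.0 µM for 30 min. Three experiments in triplicate.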

Test [12] relates to Leishmania amazonensis. Nature of the test: Antileishmanial activity against Leishmania amazonensis IFLA/BR/1967/PH8 amastigotes infected in murine macrophages at 0.9 uM incubated for 72 hrs followed by compound washout measured after 72 hrs by microscopic method relative to control. The class given is functional. The settings on record: IFLA/BR/1967/PH8, 72 h. In outline: (§4)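 Macrophages infected with WT PH8 parasites treated 72 h at 33 °C, 5% CO2; washed twice in PBS, then held in drug-free Warren's medium + 10% serum at 25 °C for 72 h; viable promastigotes counted microscopically versus untreated; three independent experiments in duplicate.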

The test system of test [13] is Leishmania amazonensis. Nature of the test: Antileishmanial activity against Leishmania amazonensis IFLA/BR/1967/PH8 amastigotes infected in murine macrophages at 1.8 uM incubated for 72 hrs followed by compound washout measured after 72 hrs by microscopic method relative to control. The note with it: IFLA/BR/1967/PH8, 72 h. The class given is functional. An outline of the steps: as §4

Test [14] has as its system Leishmania amazonensis. Kind of test: Induction of apoptosis in Leishmania amazonensis IFLA/BR/1967/PH8 promastigotes assessed as early apoptotic population at 20 uM after 24 hrs by Annexin V-FITC/PI staining based flow cytometric analysis (reference value: 5.29%). The class given is functional. In outline:
as §3
(In flow cytometry, cells or beads pass a laser one at a time.)

Test [15] in a line: Selectivity index, ratio of CC50 for mouse peritoneal macrophages to IC50 for Leishmania amazonensis IFLA/BR/1967/PH8 amastigotes transfected with red fluorescent protein. In outline: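 SI = CC50 for mouse peritoneal macrophages / RFP amastigote IC50. […] IC50: macrophages infected with RFP-expressing PH8 parasites, treated with 0.78–100.0 µM for 72 h; fluorescence read at 540 nm excitation/600 nm emission. Three experiments in duplicate.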

Test [16] has as its system Leishmania amazonensis. Nature of the test: Induction of autophagy in Leishmania amazonensis IFLA/BR/1967/PH8 promastigotes at 20 uM after 24 hrs by MDC staining-based fluorometric analysis relative to control. The class given is functional. An outline of the steps: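 Exponential WT promastigotes (1x10^7 cells/mL) treated 24 h at 25 °C; washed, adjusted to 10x10^6 cells/mL, 100 µM monodansylcadaverine 1 h dark at 25 °C; fluorescence 335/460 nm versus untreated; three independent experiments.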

Test [17] has as its system Leishmania amazonensis. Nature of the test: Induction of ROS accumulation in Leishmania amazonensis IFLA/BR/1967/PH8 promastigotes at 5 uM after 72 hrs by H2DCFDA staining-based fluorometric analysis relative to control. The class given is functional. In outline:
as §2

Test [18] deals with Leishmania amazonensis. Kind of test: Induction of apoptosis in Leishmania amazonensis IFLA/BR/1967/PH8 promastigotes assessed as necrotic population at 20 uM after 24 hrs by Annexin V-FITC/PI staining based flow cytometric analysis (reference value: 0.03%). The class given is functional. In outline: as §3
Test [19] relates to Leishmania amazonensis. Kind of test: Antileishmanial activity against Leishmania amazonensis WHOM/BR/75/Josefa amastigotes transfected with green fluorescent protein infected in murine macrophages after 72 hrs by fluorometric analysis. The class given is functional. In outline:
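Infected murine macrophages treated 0.78-100.0 µM for 72 h; fluorescence read at 540/600 nm for RFP parasites (PH8) and 485/528 nm for GFP parasites (Josefa strain); IC50 from three independent experiments in duplicate.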

Test [20] has as its system Leishmania amazonensis. Kind of test: Antileishmanial activity against Leishmania amazonensis WHOM/BR/75/Josefa promastigotes transfected with green fluorescent protein after 72 hrs by MTT assay. The class given is functional.
Test [21] concerns Leishmania amazonensis. Kind of test: Induction of apoptosis in Leishmania amazonensis IFLA/BR/1967/PH8 promastigotes assessed as necrotic population at 2.5 uM after 24 hrs by Annexin V-FITC/PI staining based flow cytometric analysis (reference value: 0.03%). The class given is functional.

What is called IC50 is the concentration that gives 50% inhibition. Higher therefore signals weaker potency. As a reminder, the inhibition is the drop in the measured response relative to a control, in per cent.

Regarding `CC(=O)[O-].CCCCCCCCCCn1cc(CO)[n+](C)n1`, the “fold change (FC)” value in the test on Leishmania amazonensis [1] is recorded as 1.9. Besides, the Activity in the test on Leishmania amazonensis [2] was 32.5%; in the test with Leishmania amazonensis [3], 20%; with Leishmania amazonensis [4] it was 54%; in the test with Leishmania amazonensis [5], 30.6%; in the test with Leishmania amazonensis [7], 28.56%; in the test with Leishmania amazonensis [8], 75.5%. Also, the Activity with Leishmania amazonensis [10] was determined as 11.16%; in the test with Leishmania amazonensis [11], 37.5%; with Leishmania amazonensis [14], 30.92%; in the test on Leishmania amazonensis [16], 49.8%; with Leishmania amazonensis [17], 40.7%; in the test on Leishmania amazonensis [18], 3.97%. For the same compound, the Activity in the test on Leishmania amazonensis [21] stood at 0.16%. Also, the IC50 with Leishmania amazonensis [6] was found to be 900 nM; in the test on Leishmania amazonensis [9], 15600 nM; in the test with Leishmania amazonensis [19], 800 nM; in the test with Leishmania amazonensis [20], 3300 nM. The compound further came in with an inhibition at 0.9 µM in the test on Leishmania amazonensis [12] of 61.9%. The same compound yielded an inhibition at 1.8 µM in the test on Leishmania amazonensis [13] of 69%. In addition, the “Ratio CC50/IC50” value in [15] is listed as 115.9.
